Results published in PMC3276733 (Journal of Medicinal Chemistry, 2012).
Read-outs that look alike come from different tables or passages of the source.

Tests used:
[1] = test system: tadpoles; conditions: cited from earlier work
[2] = molecular target: rat α1β2γ2L GABAA receptors expressed in Xenopus laevis oocytes (Rattus norvegicus, UniProt P62813); assay type: cell-based; conditions: 2 μM GABA, compound up to 10 μM
Outline: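 Rat α1, β2, γ2L cRNA (equal parts, 20-40 ng total) injected into defolliculated stage V-VI oocytes, which were held at 18 °C in supplemented ND96 (pH 7.4) and recorded 2-5 days later. Two-electrode voltage clamp at −70 mV. Response was the current ratio with/without compound, against 2 μM GABA. Direct gating: 10 μM compound without GABA, as a ratio to the 2 μM GABA current. ≥4 oocytes; SEM.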

[3] = molecular target: α1(Q241L)β2γ2L GABAA receptors (Rattus norvegicus, UniProt P62813, Q268L); experiment: Potentiation of GABA currents in oocytes expressing the steroid-insensitive α1; assay type: cell-based; conditions: GABA 2 TM, −70 mV, 4 WT and 4 mutant oocytes
[4] = test system: tadpoles; experiment: Tadpole loss of righting reflex; assay type: in vivo; conditions: loss of swimming reflex; None = all tadpoles had a swimming response at 10 μM
[5] = read-out: tadpole LRR EC50, loss of righting reflex, literature values ref 14

For C[C@@]12CC[C@H](O)C[C@H]1CC[C@@H]1[C@@H]2CC[C@@]2(C)C(=O)CC[C@@H]12 (single isomer, unassigned) [compound ent-2, ent-androsterone], the EC50 [1, 5] is listed as 1420 ± 180 nM.
For C[C@@]12CC[C@H](O)C[C@H]1CC[C@@H]1[C@@H]2[C@H](OCc2ccccc2)C[C@@]2(C)C(=O)CC[C@@H]12 (single isomer, unassigned) [compound ent-4, (3β,5β,8α,9β,10α,11α,13α,14β)-11-Benzyloxy-3-hydroxyandrostan-17-one], the “effect on GABA-mediated currents” value [2] was “weakly inhibit”.
In the case of C[C@@]12CC[C@H](O)C[C@H]1C[C@@H](OCc1ccccc1)[C@@H]1[C@@H]2CC[C@@]2(C)C(=O)CC[C@@H]12 (single isomer, unassigned) [compound ent-6, (3β,5β,7α,8α,9β,10α,13α,14β)-7-Benzyloxy-3-hydroxyandrostan-17-one], the “effect of the α1 Q241L mutation on potentiation of GABA currents” value (“effect of the α1 Q241L mutation” below) ([3]; compound 1 TM) is reported as “abolishes, completely or nearly completely”.
With C[C@@]12CC[C@H](O)C[C@H]1C[C@@H](OCc1ccccc1)[C@@H]1[C@@H]2CC[C@]2(C)[C@H]1CC[C@]21CO1 (single isomer, unassigned) [compound ent-7, (3β,5β,7α,8α,9β,10α,13α,14β,17α)-Spiro[7-Benzyoxyandrostane-17,2′-oxiran]-3-ol] the “effect of the α1 Q241L mutation” value ([3]; compound 0.5 TM) was “abolishes, completely or nearly completely”.
In the case of C[C@@]12CC[C@H](O)C[C@H]1CC[C@@H]1[C@@H]2CC[C@]2(C)[C@H]1CC[C@]21CO1 (single isomer, unassigned) [ent-3], the EC50 [1, 5] is listed as 1080 ± 10 nM.
For CC(=O)[C@H]1CC[C@H]2[C@@H]3CC[C@H]4C[C@H](O)CC[C@]4(C)[C@H]3CC[C@]12C [compound 1, allopregnanolone], the “effect of the α1 Q241L mutation” value ([3]; compound 0.5 TM) is given as “eliminates the potentiation”, the EC50 ([1]; read-out: Tadpole LSR EC50, loss of swimming reflex, literature values ref 27) is given as 5500 ± 500 nM and the EC50 ([1]; read-out: tadpole LRR EC50, loss of righting reflex, literature values ref 27) is given as 420 ± 40 nM.
In the case of C[C@]12CC[C@@H](O)C[C@@H]1CC[C@@H]1[C@@H]2CC[C@]2(C)C(=O)CC[C@@H]12 [compound 2, androsterone], the EC50 [1, 5] is given as 3380 ± 900 nM.
In the case of C[C@]12CC[C@@H](O)C[C@@H]1CC[C@@H]1[C@@H]2CC[C@@]2(C)[C@H]1CC[C@@]21CO1 [compound 3], the EC50 [1, 5] is given as 1350 ± 10 nM.
With C[C@]12CC[C@@H](O)C[C@@H]1CC[C@@H]1[C@@H]2[C@@H](OCc2ccccc2)C[C@]2(C)C(=O)CC[C@@H]12 [compound 4, (3α,5α,11β)-11-Benzyloxy-3-hydroxyandrostan-17-one] the “effect of the α1 Q241L mutation” value ([3]; compound 1 TM) was “abolishes, completely or nearly completely”.
In the case of C[C@]12CC[C@@H](O)C[C@@H]1CC[C@@H]1[C@@H]2[C@@H](OCc2ccccc2)C[C@@]2(C)[C@H]1CC[C@@]21CO1 [compound 5, (3α,5α,11β,17β)-Spiro[11-benzyloxyandrostane-17,2′-oxiran]-3-ol], the “effect of the α1 Q241L mutation” value ([3]; compound 0.5 TM) is reported as “abolishes, completely or nearly completely”.
In the case of C[C@]12CC[C@@H](O)C[C@@H]1C[C@H](OCc1ccccc1)[C@@H]1[C@@H]2CC[C@]2(C)C(=O)CC[C@@H]12 [compound 6, (3α,5α,7β)-7-Benzyloxy-3-hydroxyandrostan-17-one], the “effect on GABA-mediated currents” value [2] is reported as “weakly inhibit” and the “Tadpole LSR EC50” value [4] is reported as “None^e”.
With C[C@]12CC[C@@H](O)C[C@@H]1C[C@H](OCc1ccccc1)[C@@H]1[C@@H]2CC[C@@]2(C)[C@H]1CC[C@@]21CO1 [compound 7, (3α,5α,7β,17β)-Spiro-[7-Benzyloxyandrostane-17,2′-oxiran]-3-ol] the “effect on GABA-mediated currents” value [2] was “weakly inhibit”.
